Compound activity deposited in PubChem BioAssay by several laboratories.
T cell HTS: modulators of CD8 T cell-vesicle binding, primary screen, mouse 2C CD8+ T cells, flow cytometry | hit rate 0.068% among 330,000 | 2C CD8+ T cell-vesicle binding; stronger effect = lower value | response (vesicle binding), % at 7 µM;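 active = response, share of CD8 T cells binding vesicles, and their 90th percentile fluorescence all below set limits, cut at about 80% in these data, passing the limit was not always enough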;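 note: values below 100% mean blocked vesicle binding to the CD8+ T cells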
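Material: murine 2C transgenic CD8+ T lymphocytes / Also added: QL9-peptide-loaded Drosophila micro-vesicles bearing Ld, ICAM-1 and B7-1 / Schedule: binding step 1.5 h, 37 °C, antibody labelling 20 min, ice / Signal: flow cytometry, PE anti-B7-1 (FL2) versus Alexa647 anti-CD8 (FL8), PFA-fixed / Evaluation: percent CD8+ FL2 mean versus row control / Benchmarks: naked versus QL9-loaded vesicles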
Mcl1 Bid PPI: Mcl-1/Bid binding inhibitors, primary screen, biochemical, TR-FRET, 1536-well. Induced myeloid leukemia cell differentiation protein Mcl-1 (Homo sapiens), Q07820. TR-FRET Mcl-1/Bid-Dy647 peptide binding. inhibition, % at 21.7 µM. hit rate 0.97% among 220,000;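 active = compounds that cut the binding signal by more than half at the single screening dose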;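 note: His-tagged Mcl-1 with europium anti-His antibody binding Bid BH3 peptide; 0% = Mcl-1 plus peptide wells and 100% = peptide-only wells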
Bim-Mcl-1: inhibitors of Bim peptide binding to Mcl-1, primary screen, biochemical, bead-based flow cytometry, multiplex; Induced myeloid leukemia cell differentiation protein Mcl-1 (Homo sapiens), Q07820; Bim peptide-Mcl-1 binding; inhibition, % at 10 µM; hit rate 0.1% among 190,000; AID 1009, 2008; in the data active = inhibition above about 40%;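 note: 0% = no compound tracer wells and 100% = peptide blocker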
MCL1 BIM primary: inhibitors of MCL1 binding to BIM-BH3, primary screen, biochemical, fluorescence polarization. Induced myeloid leukemia cell differentiation protein Mcl-1 (Homo sapiens), Q07820. GST-MCL1 / FITC-Bim-BH3 fluorescence polarization. inhibition, % at 10.9 µM. hit rate 0.68% among 320,000;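 active = inhibition above the mean inhibition of all tested compounds plus 3 SD, set per campaign, cut at about 40% in these data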;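 note: 0% = DMSO wells and 100% = unlabeled Bim-BH3 peptide control; higher means more loss of mP so more displacement of Bim peptide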
Mcl1-Noxa inh: Mcl-1/Noxa binding inhibitors, primary screen, biochemical, TR-FRET, 1536-well. hit rate 1.5% among 220,000. inhibition, % at 21.7 µM. TR-FRET Mcl-1/Noxa peptide binding, 2 h. Induced myeloid leukemia cell differentiation protein Mcl-1 (Homo sapiens), Q07820;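 active = compounds that cut the protein-peptide binding signal by more than 50% relative to plate controls in a single-dose test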;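 note: His-tagged Mcl-1 with rhodamine Noxa BH3 peptide and terbium anti-His antibody; 0% = Mcl-1 plus Noxa peptide wells and 100% = peptide-only wells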
Pemphigus Ab inh: inhibitors of pemphigus antibody binding to DSG3, primary screen, biochemical, bead-based, flow cytometry, scFv-GFP. Desmoglein-3 (Homo sapiens), P32926. AID 588358, 2011. binding (percent of control), % at 10 µM. DSG3-coupled beads, scFv-anti-DSG3-GFP binding; stronger effect = lower value. hit rate 0.48% among 310,000;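 active = binding more than 3 SD below its plate's average and above zero; inconclusive = below that plate limit but binding exactly zero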
Numbers without * were called inactive; i = inactive; ? = inconclusive; · = no result shown. An excerpt weighted towards active compounds, which were near 2.3% of everything screened.

SMILES | T cell HTS | Mcl1 Bid PPI | Bim-Mcl-1 | MCL1 BIM primary | Mcl1-Noxa inh | Pemphigus Ab inh
CC(C)c1ccc(OCCCCN2CCCCC2)cc1 | 220 | · | · | 0 | · | 110
COc1cc2ccccc2cc1-c1nnc(COc2ccccc2)o1 | 203 | -17 | 0 | -6 | -18 | 90*
Cc1cc2c(c(=O)n1Cc1ccco1)C(c1cccnc1)C(C#N)=C(N)O2 (centres undefined) | 369 | -89 | 0 | 45* | 0 | ·
O=C(CCCN1C(=O)c2cccc3cccc(c23)C1=O)N1CCN(c2ccccc2)CC1 | 118 | -7 | -5 | 5 | 4 | 47*
COc1ccccc1C(=O)Nc1ncc2c(n1)CC(c1ccco1)CC2=O (centres undefined) | 299 | -8 | -1 | 6 | 54* | 88
CCOc1ccc(C(C)=O)cc1N1C(=O)C2C3C=CC(O3)C2C1=O (centres undefined) | 388 | 8 | 0 | -3 | 63* | 77
O=C1c2cc3c(cc2CCC1c1ccc2c(c1)OCO2)OCO3 (centres undefined) | · | · | · | · | · | 102
Cn1cnnc1SCC(=O)Nc1ccc(OCc2ccccc2)cc1 | 275 | -10 | -2 | 3 | -14 | ·
O=C(Cn1cnc2scc(-c3ccccc3)c2c1=O)NCc1ccco1 | 135 | -59 | -3 | 8 | 51* | 83
CC(=O)C1=C(c2ccccc2)NC(=O)NC1c1ccc2c(c1)OCO2 (centres undefined) | 288 | · | · | 6 | · | 100
CCc1nn2c(=O)cc(COc3ccc(/C=C4\C(=N)N5N=C(C)SC5=NC4=O)cc3)nc2s1 | 164 | -49 | 2 | 16 | 77* | 53
c1ccc(-c2nc3cccnc3nc2-c2ccccc2)cc1 | i | · | · | 6 | · | 117
COc1ccccc1NS(=O)(=O)c1cccc(C(=O)N2CCCCCC2)c1 | · | · | · | · | · | 92
COc1cccc(C2=CC(c3ccc(N(C)C)cc3)n3ncnc3N2)c1 (centres undefined) | 279 | -8 | -3 | -11 | 2 | ·
C[n+]1nc(Nc2cccc3ccccc23)sc1-c1ccc(C(=O)O)cc1 | · | -106 | · | · | 9 | ·
Cc1noc(C)c1S(=O)(=O)N(CC(=O)NC1CCCC1)c1ccc(C(C)C)cc1 | 96 | · | · | -2 | · | 99
COC(=O)c1c(C(=O)OC)c2ccccn2c1C(=O)c1ccc([N+](=O)[O-])cc1 | 597 | · | · | 4 | · | 116
Cc1ccccc1C(=O)Nc1nc(-c2cccnc2)cs1 | 454 | 18 | · | 10 | 75* | 81
COc1ccc(Cn2nnnc2C(c2cccs2)N2CCCCCC2)cc1 (centres undefined) | 52* | -13 | 0 | 2 | -14 | 101
Cc1cc(OCC(=O)OCC(=O)N(Cc2ccccc2)C(C)(C)C)ccc1Cl | · | · | · | · | · | 97
CSc1ccc(CCNC(=O)CSc2ccsc2[N+](=O)[O-])cc1 | 92 | -37 | -1 | 23 | 8 | 98
Cc1ccc(S(=O)(=O)Nc2ccnc3ccccc23)cc1 | 401 | 63* | 0 | 5 | -2 | 105
C=CCc1ccccc1OCCNCCCOC | 0 | 84* | 0 | 3 | 18 | 100
COc1cc(/C=N/NC(=O)C2C3CCCCC32C)cc(Br)c1O (centres undefined) | 383 | -13 | -6 | 2 | 51* | 104
O=C(N/N=C/C(Br)=C\c1ccccc1)c1ccco1 | 352 | 74* | · | -3 | 14 | 90
SMILES | T cell HTS | Mcl1 Bid PPI | Bim-Mcl-1 | MCL1 BIM primary | Mcl1-Noxa inh | Pemphigus Ab inh
C[C@H]1CN([C@@H](C)CO)C(=O)CCCn2nncc2CO[C@H]1CN(C)S(=O)(=O)c1ccc2ccccc2c1 | · | · | · | · | · | 102
NC(=O)c1c(NC(=O)c2ccco2)sc2c1CCC2 | 217 | -77 | -3 | 7 | 27 | 110
O=C(CNCc1ccncc1)Nc1cc(S(=O)(=O)N2CCCCC2)ccc1Cl | 411 | 55* | -7 | -2 | 35 | 145
CN1Cc2c(N3CCOCC3)nc(SCCC#N)c(C#N)c2CC1(C)C | 251 | -21 | · | 3 | 3 | 89
Nc1c(S(=O)(=O)c2ccccc2)c2nc3ccccc3nc2n1/N=C/c1cccc(O)c1 | 428 | -4 | -1 | 4 | 12 | 91
COc1ccc(NC(=O)c2cccc(N3C(=O)c4cccc([N+](=O)[O-])c4C3=O)c2)cc1 | 532 | · | · | -6 | · | 95
Cc1ccc(SCc2c(C(=O)N/N=C/c3ccc(C)o3)nnn2-c2nonc2N)cc1 | · | · | · | · | · | 86*
O=C(NCc1ccco1)c1ccc2c(=O)n(Cc3ccco3)c(SCC(=O)N3CCCC3)nc2c1 | 303 | 0 | -2 | 17 | 54* | 102
NC(=O)CC(NC(=O)Cc1ccc(Br)cc1)c1ccc(NC2CCCC2)c([N+](=O)[O-])c1 (centres undefined) | 442 | 19 | · | 3 | -8 | 1.8*
CC(=O)c1sc2nc(CSc3nnnn3-c3ccccc3)[nH]c(=O)c2c1C | 265 | 3 | -1 | -65 | 96* | 94
Cc1c(C(=O)N2CCCCC2)c(S(=O)(=O)N2CCC(C)CC2)c(C)n1C | 356 | · | · | -4 | · | ·
COc1ccc(NC(=O)Cn2nnc(C(=O)NCc3ccccc3)c2N)cc1Cl | 152 | 14 | -1 | 1 | 3 | 89*
COc1ccc(CCNC(=O)c2nn(C)c3c2CS(=O)(=O)c2ccccc2-3)cc1OC | 531 | · | · | 3 | · | 97
CCOc1ccc(C=NNc2ccc(S(=O)(=O)Nc3ccccc3C(=O)O)cc2[N+](=O)[O-])cc1 | 336 | · | · | · | · | 89*
Cn1c(=O)c(C(=O)CSc2nnc(Nc3ccccc3)s2)c(N)n(Cc2ccccc2)c1=O | 170 | 17 | -4 | -10 | 70* | 102
Oc1cccc(Nc2ccccc2)c1 | 593 | · | · | 18 | · | 101
C=CCNC(=S)NNC(=O)c1ccco1 | 84 | -23 | -2 | -7 | 9 | 103
O=C(Cn1cc(C(=O)c2cccs2)c2ccccc21)NC1CCCCC1 | 663 | 3 | -2 | 4 | 12 | 45*
Cc1ccc(/C=C2\Oc3c(ccc(O)c3CN3CCN(CCO)CC3)C2=O)cc1 | 175 | -10 | 0 | 37 | 7 | 90
CN(CCO)S(=O)(=O)c1ccc2c(c1)C(=NNC(N)=O)c1cc(S(=O)(=O)N(C)CCO)ccc1-2 | 174 | -2 | · | 2 | 16 | -5.9*
O=C(CCCN1C(=O)/C(=C\c2cccs2)SC1=S)Nc1cccc(C(=O)O)c1 | 242 | -19 | 0 | 13 | 15 | 98
COc1ccc(CN2C(=O)c3cccnc3C2Nc2ccc(OC)c(Cl)c2)cc1 (centres undefined) | 618 | 70* | -4 | 6 | 44 | 96
CCc1cccc(NC(=O)COC(=O)c2c(C)nn(-c3ccccc3)c2C)c1 | · | · | · | · | · | 105
